Screens deposited in PubChem BioAssay by several laboratories.
Hits are enriched below; roughly 1.4% of the tested compounds scored in any of these assays.
Rin1-Abl PPI inh: blocks binding of human Rin1 to Abl; TR-FRET Rin1/Abl binding, biochemical; inhibition, % at 7.35 µM; 360,000 tested, 0.4% active; in the data active = inhibition above about 5%, passing the limit was not always enough
UCH37 inh: inhibitors of human deubiquitinating enzyme UCH37; purified proteasome/UCH37, Ub-AMC cleavage fluorescence; inhibition, % (test concentration not listed); 330,000 tested, 0.33% active; AID 588478;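 active = mean inhibition over replicate wells above about 20%, limit read from the data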
Target sequence (Q9Y5K5 whole entry, looked up): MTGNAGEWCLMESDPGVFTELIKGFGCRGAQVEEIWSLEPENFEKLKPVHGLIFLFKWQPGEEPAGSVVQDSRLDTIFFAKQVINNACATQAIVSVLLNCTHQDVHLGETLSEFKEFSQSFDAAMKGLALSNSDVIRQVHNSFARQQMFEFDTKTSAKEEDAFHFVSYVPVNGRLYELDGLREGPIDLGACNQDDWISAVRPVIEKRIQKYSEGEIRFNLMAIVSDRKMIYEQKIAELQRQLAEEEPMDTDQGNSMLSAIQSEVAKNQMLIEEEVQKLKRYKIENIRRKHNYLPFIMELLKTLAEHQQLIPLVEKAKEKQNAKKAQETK
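Material: Human UCH37 enzyme supplied as purified proteasome complex | Schedule: 30 min compound-proteasome preincubation then 25 min substrate reaction, room temperature | Detection: AMC fluorescence from Ub-AMC cleavage, excitation 355 nm, emission 460 nm | Benchmarks: Wells without proteasome as full block, compound-free enzyme plus substrate as uninhibited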
ATG4B inhibitor: inhibitors of human ATG4B cysteine protease. Q9Y4P1. inhibition, % at 8.33 µM. 340,000 tested, 0.51% active. ATG4B cleavage of LC3-PLA2, NBD-HPC fluorescence, 1 h; in the data active = inhibition above about 40%
Target sequence (Q9Y4P1 whole entry, looked up): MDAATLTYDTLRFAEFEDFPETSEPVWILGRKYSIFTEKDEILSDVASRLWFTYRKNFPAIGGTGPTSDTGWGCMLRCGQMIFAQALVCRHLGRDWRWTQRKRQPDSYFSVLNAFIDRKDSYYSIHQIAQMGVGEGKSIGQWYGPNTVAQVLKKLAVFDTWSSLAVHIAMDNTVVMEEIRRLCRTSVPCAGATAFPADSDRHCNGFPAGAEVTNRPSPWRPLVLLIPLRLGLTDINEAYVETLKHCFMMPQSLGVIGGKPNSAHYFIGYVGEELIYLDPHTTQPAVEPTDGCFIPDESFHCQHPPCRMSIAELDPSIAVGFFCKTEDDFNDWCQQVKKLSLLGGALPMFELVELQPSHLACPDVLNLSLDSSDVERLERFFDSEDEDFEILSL
Tb MetRS inh: Trypanosoma brucei MetRS inhibition; inhibition, % at 11.9 µM; purified T. brucei MetRS, ATP depletion, Kinase-Glo luminescence; 360,000 tested, 0.4% active;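 active = inhibition above a per-plate cutoff of the control wells' mean inhibition plus 3 SD, cut at about 5.5% in these data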
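technique = Kinase-Glo luminescence, ATP depletion format | system = purified MetRS (methionyl-tRNA synthetase) enzyme from Trypanosoma brucei | timing = 15 min preincubation, 2 h reaction, all 25 °C | evaluation = percent inhibition versus plate control medians | dosing = single dose, 11.9 µM final nominal, 0.9% final DMSO | also added = substrates ATP, L-methionine and bulk Escherichia coli tRNA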
Rin1-Abl confirm: Rin1-Abl interaction inhibition confirmation. TR-FRET Rin1-Abl binding, purified proteins. 1,300 tested, 49% active. inhibition, % at 7.35 µM. shares compounds with Rin1-Abl PPI inh
GFP quencher: GFP fluorescence interference artifact; shares compounds with Rin1-Abl PPI inh; inhibitors/quenchers counterscreen; inhibition, % at 6.75 µM; 1,300 tested, 8.5% active; AID 602125;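 note: ABL1-eGFP fusion protein alone without its partner RIN1-SBP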
GFP quench dose: quenches GFP in dose response, Rin1-Abl counter-screen | shares compounds with Rin1-Abl PPI inh | GFP fluorescence interference/quenching counterscreen | IC50, µM | 230 tested, under 10 active | AID 602182; call rule not given here;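 note: ABL1-eGFP fusion protein alone without its RIN1 binding partner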
Tb MetRS conf: Trypanosoma brucei MetRS inhibition confirmed; shares compounds with Tb MetRS inh; T. brucei MetRS enzyme, luminescence (ATP depletion); inhibition, % at 11.9 µM; 1,400 tested, 93% active; AID 624412; in the data active = inhibition above about 7%
Jurkat cytotox: Jurkat T cell cytotoxicity for MetRS hits | shares compounds with Tb MetRS inh | inhibition, % at 8.3 µM | 1,400 tested, 12% active | Jurkat cells viability, ATP luminescence | AID 624413; in the data active = inhibition above about 15%
TbMetRS FP orth: orthogonal test for Trypanosoma brucei MetRS inhibitors | shares compounds with Tb MetRS inh | purified T. brucei MetRS, fluorescence polarization | inhibition, % at 11.9 µM | 1,400 tested, 44% active; in the data active = inhibition above about 17%
Numbers stand for hits; 0 = inactive; - = no result shown. Cut-off read from the data, not from the text of the source, unless noted: active = inhibition above about 6.5%; inactive = the rest.

SMILES | Rin1-Abl PPI inh | UCH37 inh | ATG4B inhibitor | Tb MetRS inh | Rin1-Abl confirm | GFP quencher | others
CN(C)c1cc[n+](CCC(=O)Nc2cccc([N+](=O)[O-])c2N)cc1 | 0 | 0 | 0 | 0 | - | -
Cc1ccnc(NC(c2ccccc2O)c2oc(CO)cc(=O)c2O)c1 (stereo not given) | 27.2 | 0 | 0 | 0 | 9.8 | 0
C=CCN(c1ccccc1)S(=O)(=O)c1cccc(C(=O)NC2CCN(Cc3ccccc3)CC2)c1 | 0 | 0 | 0 | 0 | - | -
O=c1[nH]c(CSc2nnnn2-c2ccccc2)nc2ccccc12 | 9.8 | 0 | 0 | 0 | 0 | 0
O=C(O)c1cccc(COc2ccccc2Cl)c1 | 0 | 0 | 0 | 0 | - | -
CCC(C)(C)n1nnnc1C(c1cccnc1)N1CCCc2ccccc21 (stereo not given) | 43.0 | 0 | 0 | 0 | 47.6 | 0 | GFP quench dose=0
O=c1cc(CO)oc(CN2CCN(CCO)CC2)c1O | 6.5 | 0 | 0 | 0 | 0 | 0
COc1cccc(/C=C/C(=O)NCc2cn3cc(Cl)ccc3n2)c1 | 5.2 | 0 | 0 | 0 | 0 | 0
CC(C)c1ccc(NC(=O)CSc2nnc(CN3CCOCC3)n2C)cc1 | 18.1 | 0 | 0 | 0 | 25.5 | 0 | GFP quench dose=0
O=C(Nc1ccc(Oc2ccccc2)cc1)C1CCN(c2c3c(nc4ncnn24)CCC3)CC1 | 6.0 | 0 | 0 | 0 | 11.7 | 0
CCCCn1c(NS(=O)(=O)c2ccc(C)cc2)c(S(=O)(=O)c2ccccc2)c2nc3ccccc3nc21 | 9.6 | 0 | 0 | 8.7 | 0 | 0 | Tb MetRS conf=8.9;Jurkat cytotox=0;TbMetRS FP orth=0
Cc1cc(C)cc(NC(=O)N2CCNC(=O)C2CC(=O)Nc2cc(Cl)ccc2Cl)c1 (stereo not given) | 10.2 | 0 | 0 | 0 | 8.0 | 0
COc1cccc(C(c2c(C)[nH]n(-c3ccccc3)c2=O)c2c(C)[nH]n(-c3ccccc3)c2=O)c1OC | 6.4 | 0 | 0 | 7.7 | 0 | 0 | Tb MetRS conf=0;Jurkat cytotox=19.4;TbMetRS FP orth=0
O=S(=O)(c1cccs1)N1CCN(c2ccccc2F)CC1 | 0 | 0 | 0 | 0 | - | -
CCOC(=O)CCCCCC(=O)Nc1ccc2c(c1)C(=O)N([C@@H](C)CO)C[C@H](C)[C@H](CN(C)C(=O)Nc1ccc(C(F)(F)F)cc1)OCCCC[C@H](C)O2 | 0 | - | - | 0 | - | -
CCOc1ccc(NC(=O)Nc2ccc3c(c2)nc(C)n3C)cc1 | 5.7 | 0 | 0 | 0 | 11.1 | 0
Cc1cccc(OCc2nnc3n2CCCCC3)c1 | 8.0 | 0 | 0 | 0 | 0 | 0
Cc1ccc(Nc2nc(NCCO)c3ccccc3n2)cc1C | 0 | - | 0 | 0 | - | -
CCCCc1c(-c2ccccc2OC)ncn1CCc1cccc(F)c1 | - | - | - | 0 | - | -
CN1/C(=C\C=C2/SC(=S)NC2=O)C(C)(C)c2ccccc21 | 0 | 0 | 0 | 0 | - | -
COc1ccccc1N1CCN(C(=O)c2nn(-c3ccccc3OC)c(=O)c3ccccc23)CC1 | 0 | 0 | 0 | 0 | - | -
CCOC(=O)N1CCN(C(=O)CSc2nnc(Cc3cccn3C)n2CCc2ccccc2)CC1 | 5.7 | 0 | 0 | 0 | 0 | 0
Cc1nn(CC(=O)NCc2cccc(F)c2)c(=O)c2cccn12 | 8.6 | 0 | 0 | 0 | 0 | 0
CCOC(=O)CCCCCC(=O)Nc1ccc2c(c1)C(=O)N([C@H](C)CO)C[C@H](C)[C@@H](CN(C)C(=O)Nc1ccccc1)OCCCC[C@@H](C)O2 | 15.6 | - | - | 0 | 22.3 | 0 | GFP quench dose=0
CCOC(=O)c1ccc(NC(=O)CSc2nc3cccnc3n2C)cc1 | 9.9 | 0 | 0 | 0 | 0 | 0
SMILES | Rin1-Abl PPI inh | UCH37 inh | ATG4B inhibitor | Tb MetRS inh | Rin1-Abl confirm | GFP quencher | others
CCCCSc1nnc(-c2ccc(NC(=O)CCc3ccccc3)cc2)n1C | 6.2 | 0 | 0 | 0 | 9.0 | 0
O=C(O)c1ccc(COc2ccccc2Cl)cc1 | 5.0 | 0 | 0 | 0 | 0 | 0
COc1cc(/C=N/NC(=O)CSc2ccccn2)ccc1OC(C)C | 16.5 | - | 0 | 0 | 25.5 | 0 | GFP quench dose=0
O=C1C(=O)c2cccnc2-c2ncccc21 | 50.3 | - | - | 14.6 | 48.7 | 0 | GFP quench dose=0;Tb MetRS conf=9.7;Jurkat cytotox=97.3;TbMetRS FP orth=0
CCOC(=O)c1ccc(NC(=O)CSc2nncn2-c2cccnc2)cc1 | 7.8 | 0 | 0 | 0 | 0 | 0
O=[N+]([O-])c1cccc(S(=O)(=O)NCCOc2cccc3cccnc23)c1 | 10.3 | 0 | 0 | 0 | 0 | 0
c1ccc(CNc2nc(-c3cccnc3)nc3ccccc23)cc1 | 0 | 0 | 0 | 0 | - | -
COc1cc(C(C(=O)NC(C)(C)C)N(Cc2ccccc2)C(=O)c2cnccn2)cc(OC)c1OC (stereo not given) | 0 | 0 | 0 | 0 | - | -
COC(=O)c1cccc(OCC(O)Cn2ccnc2)c1 (stereo not given) | 0 | 0 | 0 | 0 | - | -
CCC(C)(C)n1nnnc1C(c1cccs1)N1CCc2ccccc21 (stereo not given) | 0 | 0 | 0 | 0 | - | -
CCc1ccc(-c2nc(CN3CCC(C(=O)N4CCN(c5ccccc5)CC4)CC3)c(C)o2)cc1 | 0 | 0 | 0 | 0 | - | -
Cn1c(=O)c2c(nc(NCc3ccco3)n2C)n(C)c1=O | 0 | 0 | 0 | 0 | - | -
Cn1c(CC(=O)Nc2ccc(Cl)c(Cl)c2)n[nH]c1=S | 0 | 0 | 0 | 0 | - | -
Cc1ccc2nc(-c3ccc(SCC(=O)Nc4nnc(C)s4)nc3)[nH]c2c1 | 0 | 0 | 0 | 0 | - | -
CCOC(=O)CCCCCC(=O)Nc1ccc2c(c1)C(=O)N([C@@H](C)CO)C[C@@H](C)[C@H](CN(C)C(=O)Nc1ccccc1)OCCCC[C@H](C)O2 | 16.1 | - | - | 0 | 18.4 | 0 | GFP quench dose=0
COC(=O)c1ccc(/C=N/NC(=O)CC(=O)NC2CCCCC2)cc1 | 0 | - | 0 | 0 | - | -
CC(=Cc1ccccc1)C=C1SC(=S)N(CCCC(=O)Nc2ccc(C(=O)O)cc2)C1=O | 0 | - | - | 0 | - | -
CCOc1ccc(CNc2ccc3c(c2)ncn3C)cc1 | 0 | 0 | 0 | 0 | - | -
COc1ccccc1-c1cc(NC(C)=O)c2ncc(-c3ccc(S(C)(=O)=O)cc3)n2c1 | 0 | - | - | 0 | - | -
CCN(CC)C(=O)c1ccc2c(=O)n(Cc3ccc4c(c3)OCO4)c(=S)[nH]c2c1 | 0 | 0 | 0 | 0 | - | -
Cc1ccc(NC(=O)CC2S/C(=N/N=C\C=C\c3ccccc3)NC2=O)cc1Cl (stereo not given) | - | 0 | - | - | - | -
C/C(=N\OC(=O)Nc1ccccc1)c1ccc(C)cc1 | 6.4 | - | 0 | 0 | 0 | 0
COc1ccc(CCNC(=O)Cc2cccs2)cc1 | 0 | 0 | 0 | 0 | - | -
Cn1c(=O)c2c(nc(NCc3ccco3)n2Cc2ccccc2Cl)n(C)c1=O | 7.1 | 0 | 0 | 0 | 6.7 | 0
Cc1onc(-c2ccccc2)c1C(=O)NC(=S)NNC(=O)c1ccc(O)cc1O | 0 | 0 | 0 | 0 | - | -
